Consider 31 compounds from ChEMBL document CHEMBL1156036, “A class of novel N-(3S-1,2,3,4-tetrahydroisoquinoline-3-carbonyl)-L-amino acid derivatives: their synthesis, anti-thrombotic activity evaluation, and 3D QSAR analysis” (Eur J Med Chem, 2009).

Square brackets hold non-standard residues; d marks the D form. Peptide text beside a SMILES is read from it. Tic = O=C(O)[C@@H]1Cc2ccccc2CN1

What all share (type): functional
A short description of assay [1]: Antiplatelet aggregatory activity in pig […] assessed as inhibition of arachidonic acid-induced platelet aggregation. Conditions: Sus scrofa. Put shortly: (§1)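 Pig blood spun 1000g 10 min for platelet-rich plasma, then 1500g 10 min for platelet-poor plasma; platelets adjusted to 2×10^8/ml with autologous PPP. Test agent in NS (final 100 to 0.001 μM) added to 0.5 ml plasma, then inducer in NS: PAF 0.1 μM, ADP 10 μM, AA 350 μM or thrombin 0.1 U/ml (final). Optical aggregometry, 37 °C, 5 min, six tubes.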

Assay [2] is described as follows: Antiplatelet aggregatory activity in pig […] assessed as inhibition of thrombin-induced platelet aggregation. Conditions: Sus scrofa. Put shortly: as §1
In assay [3] the test system is Rattus norvegicus. Briefly: Antithrombotic activity in Wistar rat assessed as reduction of wet thrombus weight at 5 umol/kg, iv after 15 mins. Put shortly:
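Male Wistar rats, 250-300 g, given agent dissolved in NS (kept on ice) intravenously; Aspirin 15 μmol/kg as reference, NS as vehicle. Pentobarbital sodium 80.0 mg/kg i.p. Arteriovenous shunt from right carotid artery to left jugular vein via polyethylene tube containing a thread; blood flowed 15 min; wet thrombus weighed, n = 12, mean ± SD.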

A short description of assay [4]: Antiplatelet aggregatory activity in pig […] assessed as inhibition of ADP-induced platelet aggregation. Conditions: Sus scrofa. Put shortly: as §1
Assay [5] is described as follows: Antiplatelet aggregatory activity in pig […] assessed as inhibition of platelet-activating factor-induced platelet aggregation. Conditions: Sus scrofa. Put shortly: as §1
The species named for assay [6] is Rattus norvegicus. Description: Ratio of compound antithrombotic potency to aspirin antithrombotic potency in Wistar rat assessed as reduction of wet thrombus weight.

One may read the IC50 as the concentration that inhibits the measured activity by half. On to `C[C@H](N)C(=O)N1Cc2ccccc2C[C@H]1C(=O)O` (H-Ala-[Tic]-OH), for which the IC50 in assay [1] stood at 452 nM; in assay [2], 741 nM; in assay [4], 651 nM; in assay [5] it was 945 nM. Also, in the assay with Rattus norvegicus [3], the Activity is given as 20.3 mg.

On to `N=C(N)NCCC[C@H](N)C(=O)N1Cc2ccccc2C[C@H]1C(=O)O` (H-Arg-[Tic]-OH), for which the IC50 was 298 nM in assay [1], 565 nM in assay [2], 210 nM in assay [4] and 517 nM in assay [5]. Also, in the assay with Rattus norvegicus [3], the Activity is given as 20.06 mg.

In the case of `NC(=O)C[C@H](N)C(=O)N1Cc2ccccc2C[C@H]1C(=O)O` (H-Asn-[Tic]-OH), the 50% inhibitory concentration (IC50) in assay [1] came out at 430 nM; in assay [2], 495 nM; in assay [4] it was 534 nM; in assay [5] it was 360 nM. The Activity in the assay on Rattus norvegicus [3] stood at 22.66 mg.

`N[C@@H](CC(=O)O)C(=O)N1Cc2ccccc2C[C@H]1C(=O)O` (H-Asp-[Tic]-OH): the IC50 was 344 nM in assay [1], 345 nM in assay [4] and 383 nM in assay [5]. Besides, in the assay on Rattus norvegicus [3], the Activity was determined as 20.3 mg.

With `NC(=O)CC[C@H](N)C(=O)N1Cc2ccccc2C[C@H]1C(=O)O` (H-Gln-[Tic]-OH), the IC50 in assay [1] is 407 nM; in assay [2], 555 nM; in assay [4], 302 nM; in assay [5] it was 392 nM. In the assay with Rattus norvegicus [3], the Activity is reported as 21.3 mg.

Consider `N[C@@H](CCC(=O)O)C(=O)N1Cc2ccccc2C[C@H]1C(=O)O` (H-Glu-[Tic]-OH), for which the IC50 was 369 nM in assay [1], 589 nM in assay [2], 494 nM in assay [4] and 544 nM in assay [5]. The Activity with Rattus norvegicus [3] was determined as 20.87 mg.

Consider `NCC(=O)N1Cc2ccccc2C[C@H]1C(=O)O` (H-Gly-[Tic]-OH), for which the IC50 in assay [1] came out at 440 nM; in assay [2], 761 nM; in assay [4], 365 nM; in assay [5] it was 875 nM. Besides, the Activity in the assay on Rattus norvegicus [3] amounted to 21.17 mg.

In the case of `N[C@@H](Cc1c[nH]cn1)C(=O)N1Cc2ccccc2C[C@H]1C(=O)O` (H-His-[Tic]-OH), the IC50 in assay [1] was found to be 351 nM; in assay [2], 684 nM; in assay [4], 324 nM; in assay [5], 670 nM. Further, the Activity with Rattus norvegicus [3] is recorded as 21.78 mg.

For `CC[C@H](C)[C@H](N)C(=O)N1Cc2ccccc2C[C@H]1C(=O)O` (H-Ile-[Tic]-OH), the IC50 in assay [1] was found to be 238 nM; in assay [2], 674 nM; in assay [4], 315 nM; in assay [5] it was 831 nM. The Activity with Rattus norvegicus [3] is reported as 21.14 mg.

For the compound `CC(C)C[C@H](N)C(=O)N1Cc2ccccc2C[C@H]1C(=O)O` (H-Leu-[Tic]-OH), the IC50 in assay [1] was 573 nM; in assay [2], 730 nM; in assay [4] it was 336 nM; in assay [5] it was 891 nM. Besides, the Activity in the assay with Rattus norvegicus [3] is reported as 19.12 mg.

Regarding `NCCCC[C@H](N)C(=O)N1Cc2ccccc2C[C@H]1C(=O)O` (H-Lys-[Tic]-OH), the IC50 in assay [1] turned out to be 521 nM; in assay [2] it was 829 nM; in assay [4], 323 nM; in assay [5] it was 472 nM. Further, in the assay on Rattus norvegicus [3], the Activity was found to be 21.31 mg.

With `CSCC[C@H](N)C(=O)N1Cc2ccccc2C[C@H]1C(=O)O` (H-Met-[Tic]-OH), the IC50 was 382 nM in assay [1], 265 nM in assay [4] and 409 nM in assay [5]. Also, in the assay with Rattus norvegicus [3], the Activity was found to be 19.56 mg.

With `N[C@@H](Cc1ccccc1)C(=O)N1Cc2ccccc2C[C@H]1C(=O)O` (H-Phe-[Tic]-OH), the values for the IC50 in assay [1], in assay [2] and in assay [4] were 666 nM, 851 nM and 370 nM, respectively. The Activity in the assay on Rattus norvegicus [3] stood at 22.23 mg.

Take `O=C(O)[C@@H]1Cc2ccccc2CN1C(=O)[C@@H]1CCCN1` (H-Pro-[Tic]-OH): the IC50 in assay [1] was 526 nM; in assay [2], 590 nM; in assay [4] it was 373 nM. Also, the Activity with Rattus norvegicus [3] is listed as 21.09 mg.

For the compound `N[C@@H](CO)C(=O)N1Cc2ccccc2C[C@H]1C(=O)O` (H-Ser-[Tic]-OH), the IC50 in assay [1] was 572 nM; in assay [2] it was 498 nM; in assay [4], 103 nM; in assay [5], 267 nM. In the assay with Rattus norvegicus [3], the Activity stood at 18 mg.

With `C[C@@H](O)[C@H](N)C(=O)N1Cc2ccccc2C[C@H]1C(=O)O` (H-Thr-[Tic]-OH), the IC50 in assay [1] came to 215 nM; in assay [2], 879 nM; in assay [4] it was 240 nM; in assay [5], 404 nM. Moreover, the Activity with Rattus norvegicus [3] turned out to be 20.73 mg.

For the compound `N[C@@H](Cc1ccc(O)cc1)C(=O)N1Cc2ccccc2C[C@H]1C(=O)O` (H-Tyr-[Tic]-OH), the IC50 in assay [1] amounted to 535 nM; in assay [2] it was 736 nM; in assay [5], 668 nM. In the assay on Rattus norvegicus [3], the Activity is 20.92 mg.

With `CC(C)[C@H](N)C(=O)N1Cc2ccccc2C[C@H]1C(=O)O` (H-Val-[Tic]-OH), the IC50 was determined as 423 nM in assay [1], 653 nM in assay [2], 389 nM in assay [4] and 632 nM in assay [5]. Also, the Activity in the assay with Rattus norvegicus [3] came to 20.12 mg.

With `C[C@H](NC(=O)[C@@H]1Cc2ccccc2CN1)C(=O)O` (H-[Tic]-Ala-OH), the half-maximal inhibitory concentration (IC50) stood at 104 nM in assay [1], 485 nM in assay [2], 350 nM in assay [4] and 352 nM in assay [5]. Further, the Activity in the assay on Rattus norvegicus [3] was found to be 21.4 mg. The Ratio in the assay listed under Rattus norvegicus [6] is listed as more than 30.

Take `NC(=O)C[C@H](NC(=O)[C@@H]1Cc2ccccc2CN1)C(=O)O` (H-[Tic]-Asn-OH): the IC50 was 166 nM in assay [1], 551 nM in assay [2], 470 nM in assay [4] and 153 nM in assay [5]. The Activity in the assay on Rattus norvegicus [3] is 20.24 mg. In addition, the Ratio in the assay listed under Rattus norvegicus [6] is reported as more than 30.

In the case of `O=C(O)C[C@H](NC(=O)[C@@H]1Cc2ccccc2CN1)C(=O)O` (H-[Tic]-Asp-OH), the IC50 was 391 nM in assay [1], 157 nM in assay [2], 329 nM in assay [4] and 633 nM in assay [5]. Also, in the assay with Rattus norvegicus [3], the Activity is listed as 21.67 mg. Besides, the Ratio in the assay filed under Rattus norvegicus [6] is recorded as more than 30.

In the case of `O=C(O)[C@H](CS)NC(=O)[C@@H]1Cc2ccccc2CN1` (H-[Tic]-Cys-OH), the IC50 in assay [1] turned out to be 460 nM; in assay [2], 386 nM; in assay [4] it was 231 nM; in assay [5], 780 nM. The Activity with Rattus norvegicus [3] was found to be 20.91 mg. The Ratio in the assay filed under Rattus norvegicus [6] is reported as more than 30.

As to `NC(=O)CC[C@H](NC(=O)[C@@H]1Cc2ccccc2CN1)C(=O)O` (H-[Tic]-Gln-OH), the IC50 in assay [1] turned out to be 494 nM; in assay [2], 935 nM; in assay [4], 235 nM; in assay [5] it was 138 nM. Further, the Activity with Rattus norvegicus [3] was 22.08 mg. Also, in the assay filed under Rattus norvegicus [6], the Ratio was more than 30.

As for `O=C(O)CC[C@H](NC(=O)[C@@H]1Cc2ccccc2CN1)C(=O)O` (H-[Tic]-Glu-OH), the IC50 in assay [1] was 356 nM; in assay [2], 545 nM; in assay [4] it was 482 nM; in assay [5] it was 176 nM. The Activity in the assay on Rattus norvegicus [3] stood at 19.69 mg. Further, the Ratio in the assay listed under Rattus norvegicus [6] is more than 30.

Take `O=C(O)CNC(=O)[C@@H]1Cc2ccccc2CN1` (H-[Tic]-Gly-OH): the IC50 in assay [1] stood at 108 nM; in assay [2], 306 nM; in assay [4], 496 nM; in assay [5], 791 nM. Besides, the Activity in the assay on Rattus norvegicus [3] was determined as 20.24 mg. Besides, the Ratio in the assay filed under Rattus norvegicus [6] was more than 30.

For the compound `O=C(O)[C@H](Cc1c[nH]cn1)NC(=O)[C@@H]1Cc2ccccc2CN1` (H-[Tic]-His-OH), the IC50 in assay [1] was 491 nM; in assay [2], 370 nM; in assay [4], 661 nM; in assay [5], 724 nM. The Activity in the assay on Rattus norvegicus [3] is listed as 20.86 mg. Further, the Ratio in the assay listed under Rattus norvegicus [6] was more than 30.

As to `CC[C@H](C)[C@H](NC(=O)[C@@H]1Cc2ccccc2CN1)C(=O)O` (H-[Tic]-Ile-OH), the IC50 in assay [1] is 443 nM; in assay [2] it was 657 nM; in assay [4], 540 nM; in assay [5] it was 938 nM. In addition, in the assay on Rattus norvegicus [3], the Activity worked out at 20.03 mg. Moreover, in the assay filed under Rattus norvegicus [6], the Ratio was more than 30.

In the case of `CC(C)C[C@H](NC(=O)[C@@H]1Cc2ccccc2CN1)C(=O)O` (H-[Tic]-Leu-OH), the IC50 worked out at 290 nM in assay [1], 454 nM in assay [2], 478 nM in assay [4] and 1610 nM in assay [5]. Moreover, in the assay on Rattus norvegicus [3], the Activity is reported as 20.23 mg. For the same compound, the Ratio in the assay listed under Rattus norvegicus [6] is more than 30.

Take `NCCCC[C@H](NC(=O)[C@@H]1Cc2ccccc2CN1)C(=O)O` (H-[Tic]-Lys-OH): the IC50 in assay [1] came out at 277 nM; in assay [2], 733 nM; in assay [4], 194 nM; in assay [5], 1040 nM. Also, the Activity in the assay on Rattus norvegicus [3] is 21.28 mg. The Ratio in the assay listed under Rattus norvegicus [6] is listed as more than 30.

Take `CSCC[C@H](NC(=O)[C@@H]1Cc2ccccc2CN1)C(=O)O` (H-[Tic]-Met-OH): the IC50 in assay [1] was determined as 191 nM; in assay [2], 312 nM; in assay [4] it was 229 nM; in assay [5], 376 nM. The Activity in the assay with Rattus norvegicus [3] was 21.74 mg. Also, the Ratio in the assay listed under Rattus norvegicus [6] was more than 30.

In the case of `O=C(O)[C@H](Cc1ccccc1)NC(=O)[C@@H]1Cc2ccccc2CN1` (H-[Tic]-Phe-OH), the IC50 in assay [1] was 553 nM; in assay [2] it was 336 nM; in assay [4] it was 188 nM; in assay [5], 218 nM. The Activity in the assay on Rattus norvegicus [3] amounted to 19.11 mg. Further, in the assay filed under Rattus norvegicus [6], the Ratio is given as more than 30.
